From ChEMBL document CHEMBL1152495, “Synthesis and antimicrobial studies of novel methylene bridged benzisoxazolyl imidazo[2,1-b][1,3,4]thiadiazole derivatives” (2009)
In brackets after ≈: the same amount, converted by molar mass.

What was measured:
Assay type in all cases: functional
Staphylococcus aureus [1] = test: Antibacterial activity against Staphylococcus aureus ATCC 25923 at 100 ug/ml after 24 hrs by agar well diffusion method; details: ATCC 25923, 24 h, read-out: IZ
Outline: (§1)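 Agar well diffusion on Mueller Hinton agar (20 mL per dish), seeded homogeneously with liquid bacterial culture by spread plating. Samples loaded directly into wells, dimethylformamide as solvent control, ampicillin as reference drug. Plates incubated at 37 °C for 24 h. All determinations done in triplicate.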

Bacillus subtilis [2] = test: Antibacterial activity against Bacillus subtilis ATCC 6633 at 100 ug/ml after 24 hrs by agar well diffusion method; details: ATCC 6633, 24 h, read-out: IZ; outline: as §1
Escherichia coli [3] = test: Antibacterial activity against Escherichia coli ATCC 35218 at 100 ug/ml after 24 hrs by agar well diffusion method; details: ATCC 35218, 24 h, read-out: IZ; outline: as §1
Pseudomonas aeruginosa [4] = test: Antibacterial activity against Pseudomonas aeruginosa ATCC 10145 at 100 ug/ml after 24 hrs by agar well diffusion method; details: ATCC 10145, 24 h, read-out: IZ; outline: as §1
Candida albicans [5] = test: Antifungal activity against Candida albicans at 100 ug/ml after 72 hrs by agar well diffusion method; details: read-out: IZ
Outline: (§2)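 Fungi grown on Potato Dextrose Agar (20 mL per dish), seeded homogeneously with liquid culture by spread plating. Samples loaded directly into agar wells, with dimethylformamide as solvent control and clotrimazole as reference drug. Plates incubated at 25 °C for 72 h, triplicate determinations.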

Aspergillus fumigatus [6] = test: Antifungal activity against Aspergillus fumigatus at 100 ug/ml after 72 hrs by agar well diffusion method; details: read-out: IZ; outline: as §2
Staphylococcus aureus [7] = test: Antibacterial activity against Staphylococcus aureus ATCC 25923 after 24 hrs by agar well diffusion method; details: ATCC 25923, 24 h; outline: as §1
Bacillus subtilis [8] = test: Antibacterial activity against Bacillus subtilis ATCC 6633 after 24 hrs by agar well diffusion method; details: ATCC 6633, 24 h; outline: as §1
Escherichia coli [9] = test: Antibacterial activity against Escherichia coli ATCC 35218 after 24 hrs by agar well diffusion method; details: ATCC 35218, 24 h; outline: as §1
Pseudomonas aeruginosa [10] = test: Antibacterial activity against Pseudomonas aeruginosa ATCC 10145 after 24 hrs by agar well diffusion method; details: ATCC 10145, 24 h; outline: as §1
Candida albicans [11] = test: Antifungal activity against Candida albicans after 72 hrs by agar well diffusion method; outline: as §2
Aspergillus fumigatus [12] = test: Antifungal activity against Aspergillus fumigatus after 72 hrs by agar well diffusion method; outline: as §2

Row | Compound | zone of inhibition at 100 µg/mL (Staphylococcus aureus [1]) [mm] | zone of inhibition at 100 µg/mL (Bacillus subtilis [2]) [mm] | zone of inhibition at 100 µg/mL (Escherichia coli [3]) [mm] | zone of inhibition at 100 µg/mL (Pseudomonas aeruginosa [4]) [mm] | zone of inhibition at 100 µg/mL (Candida albicans [5]) [mm] | zone of inhibition at 100 µg/mL (Aspergillus fumigatus [6]) [mm] | MIC (Staphylococcus aureus [7]) [µg/mL] | MIC (Bacillus subtilis [8]) [µg/mL] | MIC (Escherichia coli [9]) [µg/mL] | MIC (Pseudomonas aeruginosa [10]) [µg/mL] | MIC (Candida albicans [11]) [µg/mL] | MIC (Aspergillus fumigatus [12]) [µg/mL]
1 | Nc1nnc(Cc2noc3ccccc23)s1 | 15 | 15 | 10 | 14 | 14 | 11 | 1.5 (≈ 6.46 µM) | 1 (≈ 4.31 µM) | 3.5 (≈ 15.1 µM) | 2.5 (≈ 10.8 µM) | 3 (≈ 12.9 µM) | 3.5 (≈ 15.1 µM)
2 | COc1ccc(-c2nc3sc(Cc4noc5ccccc45)nn3c2N=O)cc1 | 13 | 11 | 16 | 8 | 14 | 10 | 1.5 (≈ 3.83 µM) | 3 (≈ 7.66 µM) | 2 (≈ 5.11 µM) | 3.5 (≈ 8.94 µM) | 3 (≈ 7.66 µM) | 4 (≈ 10.2 µM)
3 | O=c1oc2ccccc2cc1-c1nc2sc(Cc3noc4ccccc34)nn2c1Br | 15 | 10 | 13 | 14 | 14 | 17 | 2 (≈ 4.17 µM) | 3 (≈ 6.26 µM) | 2.5 (≈ 5.22 µM) | 2.5 (≈ 5.22 µM) | 3 (≈ 6.26 µM) | 2.5 (≈ 5.22 µM)
4 | N#CSc1c(-c2ccc(Br)cc2)nc2sc(Cc3noc4ccccc34)nn12 | 12 | 14 | 15 | 18 | 14 | 12 | 1.5 (≈ 3.2 µM) | 2 (≈ 4.27 µM) | 2 (≈ 4.27 µM) | 2 (≈ 4.27 µM) | 3 (≈ 6.41 µM) | 4 (≈ 8.54 µM)
5 | N#CSc1c(-c2ccccc2)nc2sc(Cc3noc4ccccc34)nn12 | 16 | 14 | 12 | 17 | 12 | 15 | 1.5 (≈ 3.85 µM) | 1.5 (≈ 3.85 µM) | 3 (≈ 7.7 µM) | 2 (≈ 5.14 µM) | 3.5 (≈ 8.99 µM) | 2.5 (≈ 6.42 µM)
6 | O=Nc1c(-c2ccc(Br)cc2)nc2sc(Cc3noc4ccccc34)nn12 | 16 | 12 | 14 | 12 | 17 | 15 | 1 (≈ 2.27 µM) | 2.5 (≈ 5.68 µM) | 2 (≈ 4.54 µM) | 3 (≈ 6.81 µM) | 2.5 (≈ 5.68 µM) | 2.5 (≈ 5.68 µM)
7 | O=Nc1c(-c2ccc(Cl)cc2)nc2sc(Cc3noc4ccccc34)nn12 | 10 | 14 | 13 | 15 | 15 | 17 | 2 (≈ 5.05 µM) | 1.5 (≈ 3.79 µM) | 3 (≈ 7.58 µM) | 2.5 (≈ 6.32 µM) | 3 (≈ 7.58 µM) | 2.5 (≈ 6.32 µM)
8 | COc1ccc(-c2cn3nc(Cc4noc5ccccc45)sc3n2)cc1 | 10 | 14 | 12 | 11 | 15 | 19 | 3.5 (≈ 9.66 µM) | 2.5 (≈ 6.9 µM) | 3 (≈ 8.28 µM) | 3 (≈ 8.28 µM) | 3 (≈ 8.28 µM) | 2 (≈ 5.52 µM)
9 | O=c1oc2ccccc2cc1-c1cn2nc(Cc3noc4ccccc34)sc2n1 | 13 | 15 | 10 | 10 | 20 | 13 | 3 (≈ 7.49 µM) | 1 (≈ 2.5 µM) | 3.5 (≈ 8.74 µM) | 3 (≈ 7.49 µM) | 2.5 (≈ 6.24 µM) | 3.5 (≈ 8.74 µM)
10 | COc1ccc(-c2nc3sc(Cc4noc5ccccc45)nn3c2Br)cc1 | 11 | 18 | 16 | 17 | 10 | 15 | 1.5 (≈ 3.4 µM) | 0.5 (≈ 1.13 µM) | 2 (≈ 4.53 µM) | 2 (≈ 4.53 µM) | 4 (≈ 9.06 µM) | 2.5 (≈ 5.66 µM)
